Drawing on ChEMBL document CHEMBL3588831, “Synthesis and in Vivo Evaluation of [123I]Melanin-Targeted Agents” (J Med Chem, 2015), this text covers Retention_time and Drug uptake for 5 compounds.

Data set [1] in a line: Retention time of the compound by HPLC method. The class given is physicochemical.
The nature of data set [2]: Drug distribution in thyroid gland of C57BL/6J mouse bearing mouse B16F0 cells at 18 to 20 MBq, iv after 72 hrs by SPECT imaging study. The class given is ADME, organism-based. The conditions noted are these: in vivo. The essentials:
(§1)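 Female C57BL/6J mice (5–6 weeks) were inoculated s.c. on the left flank with 3 × 10^5 B16F0 cells in PBS and used after 11 days, with tumors 2–12 mm. Each received 18–20 MBq in 100 μL by lateral tail vein (n = 3 per tracer). Planar SPECT was done under isoflurane at 10–60 min, 3, 6, 24, 48 and 72 h. ROI pixel values were decay-corrected.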

In data set [3] the test system is Brain. Put plainly: Drug distribution in brain of C57BL/6J mouse bearing mouse B16F0 cells at 18 to 20 MBq, iv measured over 72 hrs by SPECT imaging study. The class given is ADME, organism-based. To be noted: in vivo. The method in brief: (§2)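 Female C57BL/6J mice bearing s.c. B16F0 tumors (11 days growth) received 18−20 MBq in 100 μL via lateral tail vein (n = 3). Isoflurane anesthesia (5% induction, 2−2.5% maintenance) on a 37 °C heating pad. Planar γ-camera imaging at 10−60 min (5 min frames), 3 and 6 h, 24, 48 and 72 h. Radioactivity localization assessed visually.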

A short description of data set [4]: Drug distribution in eyes of C57BL/6J mouse bearing mouse B16F0 cells at 18 to 20 MBq, iv measured over 72 hrs by SPECT imaging study. The class given is ADME, organism-based, Eye. To be noted: in vivo. The method in brief: as §1
Data set [5] is described as follows: Drug distribution in thyroid gland of C57BL/6J mouse bearing mouse B16F0 cells at 18 to 20 MBq, iv after 24 hrs by SPECT imaging study. The class given is ADME, organism-based. The conditions noted are these: in vivo. The essentials: as §1
Data set [6] is described as follows: Drug distribution in thyroid gland of C57BL/6J mouse bearing mouse B16F0 cells at 18 to 20 MBq, iv after 3 hrs by SPECT imaging study. It is filed as ADME, organism-based. To be noted: in vivo. The method in brief:
as §1

For data set [7], the system named is Brain. Put plainly: Drug distribution in brain of C57BL/6J mouse bearing mouse B16F0 cells at 18 to 20 MBq, iv within 1 hr by SPECT imaging study. The class given is ADME, organism-based. To be noted: in vivo. The method in brief: as §2

Structures are written as SMILES.

Consider `O=C1c2ccccc2CN1CC(=O)N1C[C@@H]2C[C@H]1CN2Cc1ccc([123I])cc1`, for which, in data set [1], the Retention_time turned out to be 15.9 min. Besides, the Drug uptake result is “Active” in data set [2], “Not Active” in the data set on Brain [3] and “Active” in data set [4].

Compound `O=C(CN1Cc2ccccc2C1=O)N1CCCN(Cc2ccc([123I])cc2)CC1` registered a Retention_time in data set [1] of 14.5 min. Moreover, the values for the Drug uptake result (in data set [2]; in the data set with Brain [3]; in data set [4]) were “Active”, “Not Active” and “Active”, respectively.

In turn, `O=C(CN1Cc2ccccc2C1=O)N1CCN(Cc2ccc([123I])cc2)CC1` displayed a Retention_time in data set [1] of 17.3 min. Also, the Drug uptake entry is “Not Active” with Brain [3] and “Active” in data set [4].

`O=C(c1cccnc1)N1CCN(Cc2ccc([123I])cc2)CC1` returned a Retention_time in data set [1] of 16 min. The figures for the Drug uptake entry (in data set [5]; with Brain [3]; in data set [4]) were “Active”, “Not Active” and “Active”, respectively.

In data set [1], `CCN(CC)CCNC(=O)c1cnc2cc([123I])ccc2n1` gave a Retention_time of 15.7 min. In addition, the Drug uptake entry (in data set [6]; in the data set on Brain [7]; in the data set with Brain [3]; in data set [4]) was “Active” in each case.
